The text below walks through data of ChEMBL document CHEMBL4823260, “From High-Throughput Screening to Target Validation: Benzo[d]isothiazoles as Potent and Selective Agonists of Human Transient Receptor Potential Cation Channel Subfamily M Member 5 Possessing In Vivo Gastrointestinal Prokinetic Activity in Rodents” (J Med Chem, 2021).

Converted amounts (≈) assume the structure as drawn.

Data set [1] has as its target Transient receptor potential cation channel subfamily A member 1 (Homo sapiens, UniProt O75762). The data set is described as follows: Agonist activity at human TRPA1 expressed in HEK cells assessed as increase in menthol-induced intracellular calcium level incubated for 2 hrs by FLIPR assay. In kind it is cell-based. A digest of the protocol: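 HEK cells stably expressing hTRPA1, plated at 20,000/well 24 h ahead, loaded with calcium-6 dye plus 2.5 mM probenecid for 2 h at 37 °C. First FLIPR addition: 11-point 1:3 concentration series, read for 5 min, scaled to (−)menthol 1 mM final (100% control); pEC50 fitted. Final DMSO 0.5%; run at 37 °C.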
For orientation: Calcium assays in cells follow changes in intracellular calcium, usually with a dye or a luminescent sensor.

In data set [2] the target is Transient receptor potential cation channel subfamily V member 4 (Homo sapiens, UniProt Q9HBA0). In words: Agonist activity at human TRPV4 expressed in HEK cells assessed as increase in GSK1016790A-induced intracellular calcium level measured after 1 hr by FLIPR assay. In kind it is cell-based.
Chain of Transient receptor potential cation channel subfamily V member 4 (Q9HBA0 whole entry): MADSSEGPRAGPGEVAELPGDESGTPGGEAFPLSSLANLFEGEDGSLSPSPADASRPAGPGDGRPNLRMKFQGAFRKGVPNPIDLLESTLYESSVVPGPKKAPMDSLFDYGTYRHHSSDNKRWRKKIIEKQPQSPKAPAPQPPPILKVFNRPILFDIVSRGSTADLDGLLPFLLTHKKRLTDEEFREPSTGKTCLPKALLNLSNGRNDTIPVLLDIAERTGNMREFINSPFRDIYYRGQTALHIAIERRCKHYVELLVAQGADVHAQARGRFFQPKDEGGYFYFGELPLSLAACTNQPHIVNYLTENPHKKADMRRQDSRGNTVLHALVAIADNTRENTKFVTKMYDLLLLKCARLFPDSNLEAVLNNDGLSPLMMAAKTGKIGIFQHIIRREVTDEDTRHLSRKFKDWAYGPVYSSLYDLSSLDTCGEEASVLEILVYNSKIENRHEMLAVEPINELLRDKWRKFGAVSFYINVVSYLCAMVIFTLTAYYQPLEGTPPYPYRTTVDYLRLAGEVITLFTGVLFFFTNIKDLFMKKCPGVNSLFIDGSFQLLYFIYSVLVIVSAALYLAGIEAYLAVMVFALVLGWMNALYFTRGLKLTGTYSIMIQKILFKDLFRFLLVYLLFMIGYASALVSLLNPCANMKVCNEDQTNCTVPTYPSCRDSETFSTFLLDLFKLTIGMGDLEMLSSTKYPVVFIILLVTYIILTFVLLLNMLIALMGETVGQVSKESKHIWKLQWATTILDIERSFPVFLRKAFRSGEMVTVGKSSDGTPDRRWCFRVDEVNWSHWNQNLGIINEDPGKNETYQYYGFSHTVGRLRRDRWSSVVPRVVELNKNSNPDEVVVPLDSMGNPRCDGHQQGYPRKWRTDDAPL
Data set [3] has as its target Transient receptor potential cation channel subfamily V member 1 (Homo sapiens, UniProt Q8NER1). The data set is described as follows: Agonist activity at human TRPV1 expressed in CHO cells assessed as increase in capsaicin-induced intracellular calcium level measured after 1 hr by FLIPR assay. It counts as cell-based. A digest of the protocol: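 CHO cells stably expressing hTRPV1, plated at 10,000/well 24 h before the assay. Loaded with calcium-6 dye plus 2.5 mM probenecid for 1 h at 37 °C and 1 h at rt. FLIPR dual-addition protocol; agonist potency derived as pEC50.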

Data set [4] can be described thus: Efflux ratio of apparent permeability across basolateral to apical over apical to basolateral membrane in human Caco-2 cells incubated for 30 mins by LC-MS/MS analysis. In kind it is ADME, cell-based.
Data set [5] can be described thus: Apparent permeability across apical to basolateral membrane in human Caco-2 cells incubated for 30 mins by LC-MS/MS analysis. It counts as ADME, cell-based. (Caco-2 cells form a polarised layer with tight junctions and transporters.)
For data set [6], the target named is T1, Transient receptor potential cation channel subfamily M member 5 (Homo sapiens, UniProt Q9NZQ8).
T1 sequence (Q9NZQ8 whole entry): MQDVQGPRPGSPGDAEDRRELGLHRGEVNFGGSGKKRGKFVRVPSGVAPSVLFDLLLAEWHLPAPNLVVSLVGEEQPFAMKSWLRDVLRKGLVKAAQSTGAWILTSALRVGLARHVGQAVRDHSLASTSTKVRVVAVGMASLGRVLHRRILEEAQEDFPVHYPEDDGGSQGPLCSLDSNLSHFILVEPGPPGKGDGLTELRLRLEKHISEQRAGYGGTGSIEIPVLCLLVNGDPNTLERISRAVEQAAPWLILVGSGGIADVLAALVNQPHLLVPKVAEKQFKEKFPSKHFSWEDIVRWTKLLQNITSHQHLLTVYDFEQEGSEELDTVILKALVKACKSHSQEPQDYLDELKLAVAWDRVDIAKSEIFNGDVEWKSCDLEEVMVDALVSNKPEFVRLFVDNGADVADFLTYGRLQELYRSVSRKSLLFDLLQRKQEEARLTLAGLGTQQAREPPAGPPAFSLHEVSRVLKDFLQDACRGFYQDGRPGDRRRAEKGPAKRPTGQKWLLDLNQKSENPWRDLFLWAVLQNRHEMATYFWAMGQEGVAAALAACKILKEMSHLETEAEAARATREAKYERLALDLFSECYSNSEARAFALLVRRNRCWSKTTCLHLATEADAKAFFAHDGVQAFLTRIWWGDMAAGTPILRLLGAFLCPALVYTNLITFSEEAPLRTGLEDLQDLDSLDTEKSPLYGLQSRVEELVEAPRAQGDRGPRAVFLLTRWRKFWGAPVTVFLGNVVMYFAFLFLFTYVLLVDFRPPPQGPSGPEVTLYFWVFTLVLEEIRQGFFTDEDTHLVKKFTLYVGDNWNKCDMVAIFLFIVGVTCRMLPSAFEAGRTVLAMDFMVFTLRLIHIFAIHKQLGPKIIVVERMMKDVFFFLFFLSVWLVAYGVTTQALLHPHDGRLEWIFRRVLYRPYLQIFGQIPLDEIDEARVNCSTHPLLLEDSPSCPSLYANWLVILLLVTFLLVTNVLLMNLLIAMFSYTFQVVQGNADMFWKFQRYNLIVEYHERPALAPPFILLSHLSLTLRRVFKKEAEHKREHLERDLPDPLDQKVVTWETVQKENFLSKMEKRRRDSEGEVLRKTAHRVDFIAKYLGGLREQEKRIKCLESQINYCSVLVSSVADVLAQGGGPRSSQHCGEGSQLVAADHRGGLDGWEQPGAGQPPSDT
The data set is described as follows: Agonist activity at human TRPM5 expressed in CHO-K1 cells maintained at 80 mV final holding potential by syncroPatch assay. In kind it is cell-based. A digest of the protocol: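 SyncroPatch 384 whole-cell recording at rt on CHO-K1 cells stably expressing human or mouse TRPM5. Intracellular solution had 2 mM Na-ATP and 5 μM free Ca2+. Cumulative doses 0.03–31.6 μM in 0.5% DMSO, 150 s each after 180 s vehicle. Current measured at the end of the +80 mV step, normalized to vehicle; pEC50 is the mean of ≥2 independent experiments.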
For orientation: Patch clamp records ionic current or voltage across a cell membrane.

Data set [7] in a line: Intrinsic clearance in human liver microsomes assessed per mg protein incubated up to 30 mins in presence of NADPH by LC-MS/MS analysis. In kind it is ADME, Microsome. The conditions noted are these: […].
A short description of data set [8]: Intrinsic clearance in mouse liver microsomes assessed per mg protein incubated up to 30 mins in presence of NADPH by LC-MS/MS analysis. It counts as ADME, Microsome. The conditions noted are these: […].
A short description of data set [9]: Solubility of the compound in phospahte-buffered saline buffer at pH 7.4 incubated for 2 hrs by HPLC/UV analysis. It counts as physicochemical. The following applies: phosphate-buffered saline.
Data set [10] can be described thus: Protein binding in human plasma assessed as unbound fraction measured after 5 hrs by equilibrium dialysis based HPLC/UPLC-MS/MS analysis. It counts as ADME, cell-free.
Data set [11] has as its target Transient receptor potential cation channel subfamily M member 4 (Homo sapiens, UniProt Q8TD43). The data set is described as follows: Agonist activity at human TRPM4 expressed in CHO cells assessed as change in membrane potential by FLIPR assay.

Chain of Transient receptor potential cation channel subfamily M member 4 (Q8TD43 whole entry): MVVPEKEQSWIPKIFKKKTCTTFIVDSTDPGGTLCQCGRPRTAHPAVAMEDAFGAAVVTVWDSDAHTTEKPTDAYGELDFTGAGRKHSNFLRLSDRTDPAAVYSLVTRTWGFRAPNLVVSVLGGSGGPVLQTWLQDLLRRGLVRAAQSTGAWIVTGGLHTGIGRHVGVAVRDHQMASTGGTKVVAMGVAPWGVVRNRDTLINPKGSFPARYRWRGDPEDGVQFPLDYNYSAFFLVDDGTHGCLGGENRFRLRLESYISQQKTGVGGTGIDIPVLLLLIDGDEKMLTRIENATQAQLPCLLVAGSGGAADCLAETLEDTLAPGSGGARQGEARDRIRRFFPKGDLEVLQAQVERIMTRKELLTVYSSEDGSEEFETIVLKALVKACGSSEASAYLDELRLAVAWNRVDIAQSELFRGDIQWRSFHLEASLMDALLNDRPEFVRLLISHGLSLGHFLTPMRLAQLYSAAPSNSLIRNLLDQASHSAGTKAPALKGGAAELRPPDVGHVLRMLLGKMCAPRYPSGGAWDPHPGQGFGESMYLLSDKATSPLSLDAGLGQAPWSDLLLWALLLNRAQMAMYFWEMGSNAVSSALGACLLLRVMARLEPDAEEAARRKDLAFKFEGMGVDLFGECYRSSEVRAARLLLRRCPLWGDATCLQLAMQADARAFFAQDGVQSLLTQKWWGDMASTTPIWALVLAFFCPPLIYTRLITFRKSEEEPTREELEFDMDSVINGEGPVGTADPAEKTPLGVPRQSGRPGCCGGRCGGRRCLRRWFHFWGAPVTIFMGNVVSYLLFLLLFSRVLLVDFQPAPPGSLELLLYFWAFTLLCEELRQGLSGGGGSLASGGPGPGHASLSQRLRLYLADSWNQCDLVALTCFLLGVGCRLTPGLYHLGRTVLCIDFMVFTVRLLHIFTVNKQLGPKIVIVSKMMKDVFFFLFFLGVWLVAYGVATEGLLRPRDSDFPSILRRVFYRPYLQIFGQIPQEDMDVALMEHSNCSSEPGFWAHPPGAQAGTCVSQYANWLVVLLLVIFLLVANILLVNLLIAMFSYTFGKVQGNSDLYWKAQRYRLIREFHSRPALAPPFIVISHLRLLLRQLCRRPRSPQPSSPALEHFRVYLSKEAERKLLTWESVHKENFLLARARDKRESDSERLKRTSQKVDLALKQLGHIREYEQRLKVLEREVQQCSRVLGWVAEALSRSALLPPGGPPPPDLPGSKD
Chain of Transient receptor potential cation channel subfamily V member 1 (Q8NER1 whole entry): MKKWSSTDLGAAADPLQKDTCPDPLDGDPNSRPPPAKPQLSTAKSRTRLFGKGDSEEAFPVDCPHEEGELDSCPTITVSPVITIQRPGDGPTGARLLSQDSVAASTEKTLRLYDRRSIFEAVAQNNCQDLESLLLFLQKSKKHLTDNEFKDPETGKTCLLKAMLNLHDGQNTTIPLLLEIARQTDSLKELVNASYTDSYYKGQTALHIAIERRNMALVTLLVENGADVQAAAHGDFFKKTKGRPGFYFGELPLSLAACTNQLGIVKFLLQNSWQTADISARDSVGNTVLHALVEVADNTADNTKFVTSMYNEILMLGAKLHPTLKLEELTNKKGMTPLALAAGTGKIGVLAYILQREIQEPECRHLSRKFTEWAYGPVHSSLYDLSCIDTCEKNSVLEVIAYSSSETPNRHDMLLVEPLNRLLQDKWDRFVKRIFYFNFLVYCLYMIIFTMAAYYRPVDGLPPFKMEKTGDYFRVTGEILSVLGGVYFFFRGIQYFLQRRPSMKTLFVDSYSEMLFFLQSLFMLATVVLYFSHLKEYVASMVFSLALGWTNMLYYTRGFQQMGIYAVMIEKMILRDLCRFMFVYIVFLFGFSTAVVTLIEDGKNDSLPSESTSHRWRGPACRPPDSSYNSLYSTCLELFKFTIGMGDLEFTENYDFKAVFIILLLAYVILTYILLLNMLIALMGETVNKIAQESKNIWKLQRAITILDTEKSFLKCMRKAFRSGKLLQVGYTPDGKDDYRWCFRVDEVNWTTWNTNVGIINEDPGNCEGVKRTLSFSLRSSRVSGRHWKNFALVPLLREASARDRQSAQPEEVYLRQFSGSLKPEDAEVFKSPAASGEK
Chain of Transient receptor potential cation channel subfamily A member 1 (O75762 whole entry): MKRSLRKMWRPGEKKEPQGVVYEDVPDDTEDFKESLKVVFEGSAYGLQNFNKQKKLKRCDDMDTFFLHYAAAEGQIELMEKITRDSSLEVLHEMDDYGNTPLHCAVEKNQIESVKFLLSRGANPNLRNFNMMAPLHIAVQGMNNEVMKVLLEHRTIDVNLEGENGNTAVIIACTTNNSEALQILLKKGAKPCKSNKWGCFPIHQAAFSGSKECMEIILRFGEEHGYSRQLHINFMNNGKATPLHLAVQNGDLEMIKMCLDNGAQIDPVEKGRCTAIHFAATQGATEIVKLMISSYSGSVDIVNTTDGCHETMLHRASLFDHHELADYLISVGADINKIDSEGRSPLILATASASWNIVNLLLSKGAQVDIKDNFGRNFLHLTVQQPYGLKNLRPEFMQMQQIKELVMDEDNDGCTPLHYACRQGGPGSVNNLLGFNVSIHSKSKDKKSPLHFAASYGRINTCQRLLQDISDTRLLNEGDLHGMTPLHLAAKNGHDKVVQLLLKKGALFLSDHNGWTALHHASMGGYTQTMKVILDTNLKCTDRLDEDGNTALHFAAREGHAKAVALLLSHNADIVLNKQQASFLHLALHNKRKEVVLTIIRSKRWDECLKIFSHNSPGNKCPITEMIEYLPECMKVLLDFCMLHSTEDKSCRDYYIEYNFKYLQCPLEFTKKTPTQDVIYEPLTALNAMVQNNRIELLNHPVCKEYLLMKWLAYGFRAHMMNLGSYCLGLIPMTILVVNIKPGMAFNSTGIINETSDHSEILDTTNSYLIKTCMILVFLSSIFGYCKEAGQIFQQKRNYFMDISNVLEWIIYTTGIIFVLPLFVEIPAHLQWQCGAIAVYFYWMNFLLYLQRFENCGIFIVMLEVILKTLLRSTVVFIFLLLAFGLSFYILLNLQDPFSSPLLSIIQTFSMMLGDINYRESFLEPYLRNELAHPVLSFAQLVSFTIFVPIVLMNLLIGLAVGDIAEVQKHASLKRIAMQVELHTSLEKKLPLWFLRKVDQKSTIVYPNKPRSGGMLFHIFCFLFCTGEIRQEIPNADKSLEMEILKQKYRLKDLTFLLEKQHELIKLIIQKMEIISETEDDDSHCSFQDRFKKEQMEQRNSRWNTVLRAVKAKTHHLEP

With `Clc1cnc(CNc2ccc3sncc3c2)s1`, the EC50 (as a rule, the concentration that produces a half-maximal response) is 3.16 µM in data set [1]; over 15.8 µM in data set [2]; over 15.8 µM in data set [3]; 0.0891 µM in data set [6]; over 63.1 µM in data set [11]. In addition, in data set [4], the efflux ratio (in general, a quotient of directional permeabilities that is used to spot active efflux) at 0.5 h was determined as 0.97. In addition, the Papp A→B (commonly how fast a substance crosses the layer from the apical side) at 0.5 h in [5] stood at 12.6 ×10⁻⁶ cm/s. Further, the microsomal CLint amounted to 193 µL/min/mg in data set [7] and 462 µL/min/mg in [8]. Besides, in data set [9], the solubility (commonly the concentration that dissolves in the medium under given conditions) at 2 h stood at 50 µM (≈ 14.1 µg/mL). Moreover, the fraction unbound (as a rule, the share of the substance not bound to proteins or other matrix) at 5 h in [10] was under 0.01.
For the compound `Clc1cnc(CNc2ccc3cnsc3c2)s1`, the EC50 in [1] was 6.31 µM; in [2], over 15.8 µM; in data set [3], over 15.8 µM; in data set [6], 0.0437 µM; in data set [11], over 63.1 µM. In addition, the efflux ratio at 0.5 h in data set [4] turned out to be 1.08. Besides, the Papp A→B at 0.5 h in data set [5] worked out at 10.7 ×10⁻⁶ cm/s. Besides, the microsomal CLint in [7] turned out to be 146 µL/min/mg; in [8], 164 µL/min/mg. In addition, the solubility at 2 h in [9] came to 511 µM (≈ 144 µg/mL). In addition, in [10], the fraction unbound at 5 h is under 0.01.
Take `Clc1cnc(CNc2cc3sncc3cc2Cl)s1`: the half-maximal effective concentration (EC50) is 3.16 µM in [1]; over 15.8 µM in data set [2]; over 15.8 µM in data set [3]; 0.00794 µM in data set [6]; 3.16 µM in data set [11]. In data set [4], the efflux ratio at 0.5 h was 1.6. The Papp A→B at 0.5 h in data set [5] was 4.1 ×10⁻⁶ cm/s. For the same compound, the microsomal CLint in [7] amounted to 172 µL/min/mg; in data set [8], 520 µL/min/mg. The solubility at 2 h in data set [9] was found to be 30 µM (≈ 9.49 µg/mL). Also, the fraction unbound at 5 h in data set [10] was under 0.01.
